Test results as given in ChEMBL document CHEMBL1123454, “New alpha-methylene gamma-lactone derivatives of substituted nucleic acid bases as potential anticancer agents” (1986).
≈ marks a conversion by molar mass, not a printed value.

How the values were obtained:
Mus musculus [1] = assay: Average survival days was measured by administrating the compound to Ehrlich ascites carcinoma(EAC) in swiss mice at 12 mg/kg dose; type: functional
How it was run: (§1)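 Swiss male mice (18–20 g) inoculated ip on day 0 with 1×10^6 EAC cells diluted in normal saline. Daily ip treatment began 24 h later for 7 days, compound homogenized in saline with 2% Tween-80, dose volume ≤0.01 mL/g; vehicle controls. Six mice per dose, one control group per six groups. Deaths counted daily; median survival times, T/C.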

Mus musculus [2] = assay: Compound was tested in vivo for antitumor activity at 12 mg/kg dose; type: functional
How it was run: (§2)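 Swiss male mice (18–20 g) inoculated ip on day 0 with 1×10^6 Ehrlich ascites carcinoma cells in 0.2 mL saline. Starting 24 h later, ip dosing once daily for 7 days; compound homogenized in saline with 2% Tween-80, at most 0.01 mL/g. Controls received vehicle alone. Six mice per dose, one control group per six groups. Deaths counted daily; median survival times expressed as T/C.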

Mus musculus [3] = assay: Average survival days was measured by administrating the compound to Ehrlich ascites carcinoma (EAC) in swiss mice at 25 mg/kg dose; type: functional; how it was run: as §1
Mus musculus [4] = assay: Compound was tested in vivo for antitumor activity at 25 mg/kg dose; type: functional; how it was run: as §2
[5] = In vitro concentration required to reduce the growth rate of KB cells in culture by 50%; type: functional; settings: Homo sapiens, read-out: ED50 (the source's name)
How it was run: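 Cytotoxicity screened at the National Cancer Institute by its standard protocol against murine P-388 lymphocytic leukemia (PS) and human nasopharyngeal carcinoma KB cells in culture. ED50 (μg/mL) is the concentration that halves the growth rate relative to control cultures.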

PS = assay: In vitro concentration required to reduce the growth rate of PS cells in culture by 50%; settings: Mus musculus, read-out: ED50 (the source's name)
Mus musculus [6] = assay: Average survival days was measured by administrating the compound to Ehrlich ascites carcinoma (EAC) in swiss mice at 12 mg/kg dose; type: functional; how it was run: as §1

C=C1CC(CC)(CCn2cnc3c(O)ncnc32)OC1=O (stereo not given)
Average survival days (Mus musculus [1]): 17.5 | T/C (Mus musculus [2]): 113 | Average survival days (Mus musculus [3]): 17 | T/C (Mus musculus [4]): 109

C=C1CC(CC)(CCn2cnc3c(S)ncnc32)OC1=O (stereo not given)
Average survival days (Mus musculus [1]): 18 | T/C (Mus musculus [2]): 116 | Average survival days (Mus musculus [3]): 17.5 | T/C (Mus musculus [4]): 113

C=C1CC(C)(Cn2cnc3c(S)ncnc32)OC1=O (stereo not given)
Average survival days (Mus musculus [1]): 16 | EC50 [5]: > 10 µg/mL | T/C (Mus musculus [2]): 107 | EC50 (PS): > 10 µg/mL | Average survival days (Mus musculus [3]): 18.5 | T/C (Mus musculus [4]): 123

C=C1CC(C)(Cn2cnc3c(Cl)ncnc32)OC1=O (stereo not given)
Average survival days (Mus musculus [1]): 20 | EC50 [5]: 1.5 µg/mL (≈ 5.38 µM) | T/C (Mus musculus [2]): 133 | EC50 (PS): 0.17 µg/mL (≈ 0.61 µM) | Average survival days (Mus musculus [3]): 24 | T/C (Mus musculus [4]): 160

C=C1CC(CC)(CCn2cnc3c(Cl)ncnc32)OC1=O (stereo not given)
Average survival days (Mus musculus [1]): 19.5 | EC50 [5]: 2.6 µg/mL (≈ 8.48 µM) | T/C (Mus musculus [2]): 126 | EC50 (PS): 0.25 µg/mL (≈ 0.815 µM) | Average survival days (Mus musculus [3]): 25 | T/C (Mus musculus [4]): 161

C=C1CC(CC)(CCn2cc(C)c(=O)[nH]c2=O)OC1=O (stereo not given)
Average survival days (Mus musculus [1]): 24.5 | T/C (Mus musculus [2]): 163 | Average survival days (Mus musculus [3]): 25.5 | T/C (Mus musculus [4]): 170

C=C1CC(CC)(CCn2ccc(=O)[nH]c2=O)OC1=O (stereo not given)
EC50 [5]: 2.8 µg/mL (≈ 10.6 µM) | T/C (Mus musculus [2]): 129 | EC50 (PS): 0.35 µg/mL (≈ 1.32 µM) | Average survival days (Mus musculus [3]): 19.5 | T/C (Mus musculus [4]): 126 | Average survival days (Mus musculus [6]): 20

C=C1CC(CC)(CCn2cc(F)c(=O)n(CCC3(CC)CC(=C)C(=O)O3)c2=O)OC1=O (stereo not given)
Average survival days (Mus musculus [1]): 23.5 | T/C (Mus musculus [2]): 138 | Average survival days (Mus musculus [3]): 21 | T/C (Mus musculus [4]): 123

C=C1CC(CC)(CCn2cc(F)c(=O)[nH]c2=O)OC1=O (stereo not given)
Average survival days (Mus musculus [1]): 23 | T/C (Mus musculus [2]): 148 | Average survival days (Mus musculus [3]): 19.5 | T/C (Mus musculus [4]): 126

O=c1[nH]cc(F)c(=O)[nH]1 [FLUOROURACIL]
Average survival days (Mus musculus [3]): 33 | T/C (Mus musculus [4]): 220

C=C1CC(C)(Cn2cnc3c(O)ncnc32)OC1=O (stereo not given)
Average survival days (Mus musculus [1]): 16 | T/C (Mus musculus [2]): 107 | Average survival days (Mus musculus [3]): 16.5 | T/C (Mus musculus [4]): 110
